Screens: PubChem BioAssay, several laboratories
Hits are enriched below; roughly 1.9% of the tested compounds scored in any of these assays.
PP1 counter = blocks human PP1-alpha phosphatase, a PP5 counter-screen. purified PP1alpha, OMFP fluorescence. 320,000 compounds, 0.9% hits. AID 2235. inhibition, % at 6.7 µM. P62136;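 active means inhibition above the mean inhibition of all tested compounds plus 3 SD, computed separately for each screening campaign, cut at about 15% in these data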
PP5 inh = inhibitors of human protein phosphatase 5 (PP5); P53041; purified PP5c, OMFP substrate fluorescence; inhibition, % at 6.7 µM; 320,000 compounds, 0.18% hits; AID 1987;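 active means inhibition above the campaign's mean inhibition across all tested compounds plus 3 SD, cut at about 9.5% in these data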;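 further: 0% = DMSO only and 100% = 100 µM cantharidin control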
LMPTP block = LMPTP (human) inhibition | P24666 | recombinant LMPTP-A, OMFP fluorogenic substrate, fluorescence intensity | inhibition, % at 20 µM | 360,000 compounds, 0.22% hits | AID 651560;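 active means compounds that cut the enzyme signal by at least half of the control window in the single-dose screen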;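 further: plate controls were DMSO wells with enzyme plus substrate for no effect and substrate without enzyme for full effect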
Target sequence (P24666 whole entry, looked up): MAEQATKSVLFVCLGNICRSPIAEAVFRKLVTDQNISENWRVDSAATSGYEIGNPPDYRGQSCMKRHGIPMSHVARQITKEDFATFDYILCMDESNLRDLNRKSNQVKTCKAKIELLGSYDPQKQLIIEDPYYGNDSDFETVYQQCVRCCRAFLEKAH
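Material: LMPTP-A; amount: 0.625 nM enzyme; doses: single 20 µM dose; times: reaction 50 min, room temperature, dark; technique: fluorescence intensity of OMFP turnover product; benchmarks: no-enzyme and uninhibited controls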
STEP inh = inhibitors of human striatal-enriched phosphatase STEP; 360,000 compounds, 0.25% hits; inhibition, % at 20 µM; recombinant STEP, OMFP fluorogenic substrate, fluorescence; AID 588621;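 active means inhibition at 20 µM, scaled per plate between control wells, above about 37%, limit read from the data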;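 further: 0% = DMSO with enzyme and substrate and 100% = substrate only without enzyme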
Target sequence (P54829 whole entry, looked up): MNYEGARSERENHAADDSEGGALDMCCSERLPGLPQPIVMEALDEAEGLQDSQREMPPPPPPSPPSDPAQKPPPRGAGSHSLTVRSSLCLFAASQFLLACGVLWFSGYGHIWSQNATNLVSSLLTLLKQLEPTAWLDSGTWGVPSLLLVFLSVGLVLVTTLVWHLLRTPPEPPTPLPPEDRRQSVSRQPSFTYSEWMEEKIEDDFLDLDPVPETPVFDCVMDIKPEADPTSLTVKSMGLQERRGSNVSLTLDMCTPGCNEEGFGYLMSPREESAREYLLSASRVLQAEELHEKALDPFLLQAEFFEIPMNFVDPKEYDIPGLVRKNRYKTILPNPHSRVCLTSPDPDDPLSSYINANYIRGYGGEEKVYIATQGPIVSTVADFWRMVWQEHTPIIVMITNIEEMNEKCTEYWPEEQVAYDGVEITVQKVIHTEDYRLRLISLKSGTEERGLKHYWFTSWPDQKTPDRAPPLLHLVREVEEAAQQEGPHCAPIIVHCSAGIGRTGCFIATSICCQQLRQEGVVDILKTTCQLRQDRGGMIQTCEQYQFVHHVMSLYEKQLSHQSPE
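System: STEP phosphatase, cell-free reaction; Buffer or medium: Bis-Tris pH 6.0 buffer with DTT, detergent; Incubation: 20 min at room temperature, dark; Measured by: fluorescence, 480/540 nm.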
Scp-1 inhibitor = Scp-1 (human) phosphatase inhibition; Q9GZU7; Recombinant Scp1, phosphopeptide, malachite green phosphate absorbance; inhibition, % at 20 µM; 340,000 compounds, 0.88% hits; AID 493091;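 active means inhibition above about 50% at 20 µM, limit read from the data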;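 further: plate controls were DMSO wells with enzyme for no effect and wells lacking enzyme for full effect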
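Test system: SCP-1 catalytic domain; Buffer or medium: Acidic Tris acetate buffer with magnesium and detergent; Also added: Phosphorylated 17-residue peptide substrate; Compound: single 20 µM dose, 1% DMSO; Schedule: enzyme reaction 45 min at room temperature, colour 5 min, stabilisation 30 min; Signal: Phosphate-binding colour reagent, absorbance read at 630 nm.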
PP1 inh confirm = confirmation of human PP1 phosphatase inhibitors; 1,900 compounds, 52% hits; shares compounds with PP1 counter; inhibition, % at 6.7 µM; purified PP1alpha, OMFP substrate fluorescence;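 active means mean PP1 inhibition above a set limit taken from the earlier primary screen, cut at about 15% in these data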
PP5 inh counter = counter-screen for PP1 inhibitors: human PP5 phosphatase inhibition; shares compounds with PP1 counter; purified PP5c, OMFP fluorescence; inhibition, % at 6.7 µM; 1,900 compounds, 4% hits; AID 2360;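 active means mean PP5 inhibition over triplicate wells above about 9.5% taken from the earlier PP1 screen, limit read from the data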
Numbers without * were called inactive; . = no result shown.

SMILES | PP1 counter | PP5 inh | LMPTP block | STEP inh | Scp-1 inhibitor | PP1 inh confirm | PP5 inh counter
O=C1C=C(Nc2ccccc2)c2ccccc2C1=O | . | . | 6 | 6 | -2 | . | .
O=c1c2ccccc2nc2n1C(CBr)CS2 (stereo not drawn) | -3 | -1 | 0 | 0 | -5 | . | .
CS(=O)(=O)N(CC(=O)N1CCN(Cc2ccc3c(c2)OCO3)CC1)C1CCCCC1 | -1 | -1 | 0 | 2 | 0 | . | .
CC1(c2ccc(Cl)cc2)NC(=O)N(CC(=O)Nc2ccc(N3CCCCC3)cc2)C1=O (stereo not drawn) | 39* | -2 | 1 | -3 | -2 | 4 | -2
N#C/C(=C/c1cn(-c2ccccc2)nc1-c1cccc(OCc2ccccc2)c1)C(=O)NCCCn1ccnc1 | 21* | 1 | 3 | 2 | 3 | 13 | 1
COC(=O)CCC(=O)OC1(C)C(=O)C=C2C=C(C3CC3)N(CCc3c[nH]c4ccccc34)C=C2C1=O (stereo not drawn) | 11 | 8 | 16 | 2 | -4 | . | .
COc1ccccc1/C=C/c1ccc2cccc(O)c2n1 | 23* | 2 | 3 | 4 | 19 | 15 | -1
CCCCCCCC(=O)Nc1cc(C(=O)NCCC)ccc1N1CCC2(CC1)CC(c1cccc(Br)c1)=NO2 | 2 | 2 | 7 | 6 | 2 | . | .
COc1ccc(C(NC(=O)c2cccnc2)c2cc(Cl)c3cccnc3c2O)cc1OC (stereo not drawn) | 34* | 1 | 1 | 5 | -18 | 22* | -2
CC(=O)Nc1ccc(Nc2nc(-c3ccccc3)nc3ccccc23)cc1 | 7 | 1 | 25 | -2 | 3 | . | .
Cc1ccccc1OCc1nnc(SCC(=O)NCc2ccco2)n1C | -3 | -3 | -1 | -1 | -3 | . | .
O=C(Nc1sc2c(c1C(=O)O)CCCCC2)c1ccccc1 | 1 | -1 | -1 | 4 | -5 | . | .
O=C(CNC(=O)Cc1ccccc1)NCC(=O)N1CCCCC1 | -3 | 3 | -2 | 0 | -8 | . | .
O=C1C(=O)N(c2cccc(Cl)c2)C(c2ccccc2[N+](=O)[O-])/C1=C(\O)c1ccccc1 (stereo not drawn) | -184 | 2 | 1 | 4 | -11 | 2 | -2
Cc1noc(NS(=O)(=O)c2ccc(NC(=O)Nc3ccc(Cl)c(Cl)c3)cc2)c1C | 18* | 6 | 2 | -2 | -14 | 11 | 0
COc1ccc(-c2nnc(NC(=O)c3ccc(S(=O)(=O)N4COCC4(C)C)cc3)o2)cc1 | 30* | 1 | 3 | -6 | -7 | 29* | -1
COc1cccc(=O)c2c(C)n(CC(=O)c3ccccc3)c(C)c12 | 23* | 1 | 18 | 4 | 18 | 0 | -4
Cc1onc(-c2ccccc2Cl)c1C(=O)N1CCN(c2ncccn2)CC1 | 0 | 0 | 0 | -2 | -5 | . | .
Cc1ccc2[nH]c(=O)c(-c3nc4cc(C)ccn4c3NCc3ccco3)cc2c1 | 18* | 1 | 1 | 1 | 0 | 21* | 3
CCOC(=O)C1(c2ccccc2)CCCNC1=O (stereo not drawn) | . | . | -2 | -2 | . | . | .
C=CCCCCCCCCC(=O)N1CCN(c2cc3c(cc2F)c(=O)c(C(=O)O)cn3CC)CC1 | 10 | -1 | 17 | 4 | -19 | . | .
O=C(CN1C(=O)NC2(CCCC2)C1=O)N1CCN(c2ccccc2O)CC1 | 18* | -1 | -1 | 0 | -2 | -6 | -3
COc1ccc(-c2nc3ccc(C)cn3c2Cc2ccc(C)cc2)cc1OC | . | . | 2 | 2 | . | . | .
O=C(CCS(=O)(=O)c1ccc(F)cc1)Nc1nc(-c2ccccn2)cs1 | 21* | 2 | 0 | 1 | 0 | 44* | -1
Cc1ccc(NC(=O)CCC(=O)NNC(=O)c2ccco2)c(C)c1 | -5 | -1 | 0 | -2 | -4 | . | .
SMILES | PP1 counter | PP5 inh | LMPTP block | STEP inh | Scp-1 inhibitor | PP1 inh confirm | PP5 inh counter
COc1ccc(/C(C)=N\NC(=O)CSc2nnc(C)s2)cc1 | 19* | -1 | -2 | -3 | -5 | -3 | -2
Cc1ccc(C(C)C)c(OCc2ccc(C(=O)N/N=C/c3ccc(O)cc3O)cc2)c1 | 26* | 2 | 2 | 1 | -18 | 34* | -2
O=C(Nc1ccc2oc(-c3ccccc3Cl)nc2c1)c1ncn[nH]1 | 19* | 1 | 0 | 0 | 11 | 3 | -6
CCN1CCN(Cc2ccc(NC(=O)c3ccc(C)c(NC(=O)c4ccno4)c3)cc2C(F)(F)F)CC1 | -1 | 1 | -3 | 0 | 0 | . | .
CC(=O)C1=C(O)C(=O)N(c2cccc(Br)c2)C1c1ccc(Br)cc1 (stereo not drawn) | 29* | 1 | 1 | 3 | -11 | 25* | -3
Cc1cc(/C=C(/C#N)c2nc3ccccc3[nH]2)c(C)n1-c1ccccc1C(=O)O | 2 | 3 | 2 | 2 | 47 | . | .
N#Cc1c2n(c3c(=O)n(Cc4ccc(Cl)cc4)cnc13)CCCC2 | 0 | 1 | 0 | 4 | -2 | . | .
O=C(Nc1nnc(C2CC2)s1)c1ccc(Cl)c(S(=O)(=O)N2CCc3ccccc3C2)c1 | 20* | 4 | 3 | 0 | -4 | 21* | -2
COc1cc(/C=N/NC(=O)c2c(-c3c(Cl)cccc3Cl)noc2C)ccc1OCC(N)=O | . | . | -2 | -2 | -8 | . | .
CC(C)(CNc1ccc([N+](=O)[O-])cc1C#N)N1CCOCC1 | 0 | -2 | -1 | -1 | -7 | . | .
COc1ccc(OC)c(-n2cnc3cc(C(=O)NCCCN4CCOCC4)ccc32)c1 | -4 | 0 | 1 | -11 | -2 | . | .
CCCCCCC[C@H](N)[C@H](O)C(=O)N(C)[C@@H](CCS(C)=O)C(=O)N[C@@H](Cc1ccc(O)cc1)C(=O)N[C@@H](Cc1ccc(O)cc1)C(=O)O (stereo partly drawn) | 95* | 88* | -2 | 4 | 2 | 95* | 86*
Cc1cccc(C)c1N1C(=O)[C@@H]2C(c3ccccc3Cl)=NO[C@@H]2C1=O | -3 | 0 | 1 | 1 | -6 | . | .
CN(C)CCNS(=O)(=O)c1ccc2c3c(cccc13)C(=O)N2 | 0 | 3 | 9 | 2 | -2 | . | .
Oc1cccc2ccc(/C=C/c3ccccc3Cl)nc12 | 19* | 1 | 1 | 2 | 4 | 11 | 0
Cc1cc(/C=N/NC(N)=S)c(C)n1-c1cccc(Cl)c1 | 60* | 0 | 0 | 1 | 8 | 1 | 1
[S-]c1nnc(-c2ccc(Br)cc2)n1-c1ccccc1.[Zn+2] | 20* | 7 | 1 | 1 | -2 | 24* | -5
O=C(Nc1ccc2oc(-c3cccc4ccccc34)nc2c1)c1ncn[nH]1 | 26* | -1 | 0 | 5 | -2 | 4 | -2
